Measurements taken from ChEMBL document CHEMBL1123895, “Synthesis and anti-HIV activity of various 2'- and 3'-substituted 2',3'-dideoxyadenosines: a structure-activity analysis” (1987).

Key:
[1] = Selectivity ratio CD50 to ED50; format: functional
Summary of the method: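 Ratio of CD50 to ED50. CD50 is from uninfected MT-4 cells and ED50 from MT-4 cells infected with HIV at 10 CCID50 per well. Both are read after 5 days with compound by trypan blue viable cell counting in a blood cell counting chamber.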

MT4 [2] = assay: (§1) Anti-HIV activity was determined as dose required to protect 50% of the HIV-infected MT-4 cells against destruction; format: functional, Homo sapiens; conditions: read-out: ED50 (the source's name)
Summary of the method: (§2)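 MT-4 cells infected with HIV at 10 CCID50 per well, incubated 5 days with a range of compound concentrations. Viable cells counted in a blood cell counting chamber after trypan blue staining.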

MT4 [3] = assay: Cytotoxicity was determined as the dose required to reduce the viability of uninfected MT-4 cells by 50%; format: functional; conditions: Homo sapiens, read-out: CD50 (the source's name)
Summary of the method: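 Mock-infected MT-4 cells incubated 5 days with a range of compound concentrations. Viable cells counted in a blood cell counting chamber after trypan blue staining.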

MT4 [4] = assay: as §1; format: functional; conditions: Homo sapiens, read-out: ED50 (the source's name); summary of the method: as §2

## Nc1ncnc2c1ncn2[C@H]1C[C@H](F)[C@@H](CO)O1 (stereo in doubt; 12) [listing 1 of 2 here]
[1]
  Ratio: 11.1

## Nc1ncnc2c1ncn2[C@H]1C[C@H](F)[C@@H](CO)O1 (stereo in doubt; 13) [listing 1 of 2 here]
MT4 [2]
  EC50: 221 µM
MT4 [3]
  CC50: > 625 µM

## Nc1ncnc2c1ncn2[C@H]1C[C@H](F)[C@@H](CO)O1 (stereo in doubt; 12) [listing 2 of 2 here]
MT4 [2]
  EC50: 50 µM

## Cc1cn([C@H]2C[C@H](N=[N+]=[N-])[C@@H](CO)O2)c(=O)[nH]c1=O [ZIDOVUDINE]
MT4 [2]; Homo sapiens, MT4
  EC50: 0.006 µM
MT4 [3]
  CC50: 4 µM
[1]
  Ratio: 666

## [N-]=[N+]=N[C@@H]1C[C@@H](CO)O[C@H]1n1cnc2c(N)ncnc21
MT4 [4]
  EC50: 215 µM
MT4 [3]
  CC50: > 625 µM
[1]
  Ratio: > 2.9

## Nc1ncnc2c1ncn2[C@H]1C[C@H](F)[C@@H](CO)O1 (stereo in doubt; 13) [listing 2 of 2 here]
[1]
  Ratio: > 2.8

## Nc1ncnc2c1ncn2[C@H]1CC[C@@H](CO)O1
MT4 [2]; Homo sapiens, MT4
  EC50: 6.2 µM
MT4 [3]
  CC50: 889 µM
[1]
  Ratio: 148

## Nc1ncnc2c1ncn2[C@H]1C=C[C@@H](CO)O1
MT4 [2]; Homo sapiens, MT4
  EC50: > 25 µM
MT4 [3]
  CC50: 34 µM
[1]
  Ratio: < 1.2

## Nc1ncnc2c1ncn2[C@@H]1O[C@H](CO)C[C@@H]1F [LODENOSINE]
MT4 [2]; Homo sapiens, MT4
  EC50: 35 µM
MT4 [3]
  CC50: > 625 µM
[1]
  Ratio: > 18

## Nc1ncnc2c1ncn2[C@@H]1O[C@H](CO)C[C@H]1F
MT4 [4]
  EC50: > 625 µM
MT4 [3]
  CC50: > 625 µM

## [N-]=[N+]=N[C@H]1C[C@@H](CO)O[C@H]1n1cnc2c(N)ncnc21
MT4 [2]; Homo sapiens, MT4
  EC50: 55 µM
MT4 [3]
  CC50: 625 µM
[1]
  Ratio: 11.4
